Laboratory results from ChEMBL document CHEMBL4351026, “Antifungal activity, mode of action variability, and subcellular distribution of coumarin-based antifungal azoles” (Eur J Med Chem, 2019).
In brackets after ≈: the same amount, converted by molar mass. Activity calls are given as the source filed them. The calls are words filed in the database; no cut-off is given here.

How the values were obtained:
Candida albicans [1] = experiment: Antifungal activity against ERG11/ERG3 knocked out Candida albicans SN152 assessed as zone of inhibition at 25 ug […] by disk diffusion method; assay type: functional, organism-based
Candida dubliniensis = experiment: Antifungal activity against Candida dubliniensis T-99 assessed as reduction in fungal cell growth incubated for 24 hrs by MTT based broth double dilution method; assay type: functional; conditions: T-99, 24 h
How it was run: (§1)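 Broth double-dilution in Casitone broth. Starter cultures were grown 24 or 48 h at 37 °C, 5% CO₂, diluted 1:100, and added to serial two-fold dilutions at 64 to 0.007 µg/mL. Final inoculum was 5 x 10^4 to 5 x 10^5 CFU/mL; DMSO was 0.0012–1.3%. Plates were incubated at 37 °C, 5% CO₂, then MTT was added for 2 h. MIC followed CLSI M27-A3. Triplicates, two independent experiments.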

Candida parapsilosis [2] = experiment: Antifungal activity against Candida parapsilosis ATCC 22019 assessed as reduction in fungal cell growth incubated for 24 hrs by MTT based broth double dilution method; assay type: functional; conditions: Lodderomyces parapsilosis, ATCC 22019, 24 h; how it was run: as §1
Candida parapsilosis [3] = experiment: Antifungal activity against Candida parapsilosis ATCC 90018 assessed as reduction in fungal cell growth incubated for 24 hrs by MTT based broth double dilution method; assay type: functional; conditions: Lodderomyces parapsilosis, ATCC 90018, 24 h; how it was run: as §1
Nakaseomyces glabratus [4] = experiment: Antifungal activity against Candida glabrata ATCC 66032 assessed as reduction in fungal cell growth incubated for 24 hrs by MTT based broth double dilution method; assay type: functional; conditions: ATCC 66032, 24 h; how it was run: as §1
Nakaseomyces glabratus [5] = experiment: Antifungal activity against Candida glabrata ATCC 2001 assessed as reduction in fungal cell growth incubated for 24 hrs by MTT based broth double dilution method; assay type: functional; conditions: ATCC 2001, 24 h; how it was run: as §1
HEK-293T = experiment: Cytotoxicity against human HEK293T cells assessed as reduction in cell viability at 5 to 50 uM incubated for 24 hrs by XTT assay; assay type: cell-based
How it was run: (§2)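 HEK-293T were grown in DMEM with 10% FBS; HepG2 in RPMI with 15% FBS; both at 37 °C, 5% CO₂. Cells (4000 HepG2 or 7000 HEK-293T per well) were seeded on poly-D-lysine wells. After 24 h the medium was renewed and compounds added at 5–50 µM from 1 mM stocks in 10% DMSO/0.3% Tween/PBS. After 24 h more, XTT was added for 2 h at 37 °C; absorbance was read at 475 nm against 660 nm reference.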

Candida albicans [6] = experiment: Antifungal activity against Candida albicans SN152 assessed as zone inhibition at 25 ug incubated for 24 hrs by disk diffusion method; assay type: functional, organism-based
How it was run: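 Strains were streaked on YPD agar and grown at 30 °C: 24 h for parental SN152, 48 h for the erg11ΔΔ erg3ΔΔ mutant. Colonies were suspended in PBS and adjusted to OD 0.02 (SN152) or 0.03 (mutant), then spread on Casitone plates. A 6-mm disk loaded with 25 µg compound was placed centrally. Plates were incubated at 30 °C and photographed after 24 h.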

Candida albicans [7] = experiment: Antifungal activity against Candida albicans ATCC 90028 assessed as reduction in fungal cell growth incubated for 24 hrs by MTT based broth double dilution method; assay type: functional; conditions: ATCC 90028, 24 h; how it was run: as §1
[8] = system: Meyerozyma guilliermondii; experiment: Antifungal activity against Candida guilliermondii T-47 assessed as reduction in fungal cell growth incubated for 24 hrs by MTT based broth double dilution method; assay type: functional; conditions: T-47, 24 h; how it was run: as §1
Cytochrome P450 3A4 = Cytochrome P450 3A4 (Homo sapiens, UniProt P08684); experiment: Inhibition of recombinant human CYP3A4 using Luciferin-PPXE as substrate preincubated for 10 mins followed by NADPH addition measured after 15 mins by luminometric method; assay type: ADME
Sequence of Cytochrome P450 3A4 (P08684 whole entry): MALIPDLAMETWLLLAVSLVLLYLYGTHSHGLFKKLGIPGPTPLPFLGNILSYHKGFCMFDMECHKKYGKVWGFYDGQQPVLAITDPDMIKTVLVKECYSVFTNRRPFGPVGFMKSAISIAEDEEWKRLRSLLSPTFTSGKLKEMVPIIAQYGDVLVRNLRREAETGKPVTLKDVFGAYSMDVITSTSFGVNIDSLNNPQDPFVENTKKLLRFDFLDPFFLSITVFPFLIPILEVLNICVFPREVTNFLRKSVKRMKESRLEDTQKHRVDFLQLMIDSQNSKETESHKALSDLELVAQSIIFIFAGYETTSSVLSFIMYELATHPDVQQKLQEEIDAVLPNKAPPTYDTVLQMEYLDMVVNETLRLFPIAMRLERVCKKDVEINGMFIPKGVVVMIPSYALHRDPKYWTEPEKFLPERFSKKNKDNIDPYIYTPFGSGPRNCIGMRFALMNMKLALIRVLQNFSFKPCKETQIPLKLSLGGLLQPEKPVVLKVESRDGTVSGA
How it was run: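 P450-Glo luminescent assay, Luciferin-PPXE substrate. Compound was mixed with membranes containing recombinant human CYP3A4; controls were vehicle with membranes lacking CYP3A4. After 10 min preincubation at 37 °C, NADPH regeneration reagent was added and the mixture kept 15 min at 37 °C. Luciferin detection reagent stopped the reaction; after 20 min at room temperature, luminescence was read. Duplicates.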

Candida albicans [9] = experiment: Antifungal activity against Candida albicans SN152 assessed as reduction in fungal cell growth incubated for 24 hrs by MTT based broth double dilution method; assay type: functional; conditions: SN152, 24 h; how it was run: as §1
Nakaseomyces glabratus [10] = experiment: Antifungal activity against Candida glabrata ATCC 66032 assessed as reduction in fungal cell growth incubated for 48 hrs by MTT based broth double dilution method; assay type: functional; conditions: ATCC 66032, 48 h; how it was run: as §1
Candida albicans [11] = experiment: Antifungal activity against Candida albicans ATCC 90028 assessed as reduction in fungal cell growth incubated for 48 hrs by MTT based broth double dilution method; assay type: functional; conditions: ATCC 90028, 48 h; how it was run: as §1
Nakaseomyces glabratus [12] = experiment: Antifungal activity against Candida glabrata 192 assessed as reduction in fungal cell growth incubated for 48 hrs by MTT based broth double dilution method; assay type: functional; conditions: Nakaseomyces glabratus, 192, 48 h; how it was run: as §1
Candida albicans [13] = experiment: Antifungal activity against Candida albicans P-87 assessed as reduction in fungal cell growth incubated for 24 hrs by MTT based broth double dilution method; assay type: functional; conditions: P-87, 24 h; how it was run: as §1
[14] = Cytotoxicity against human HEK293T cells assessed as reduction in cell viability at 5 to 50 uM incubated for 24 hrs by XTT assay relative to control; assay type: cell-based, HEK-293T; conditions: HEK293T cells, read-out: INH
How it was run: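 HEK-293T cells were grown in DMEM with 10% FBS, 1% NEAA, 1% pyruvate and pen-strep-nystatin at 37 °C and 5% CO2. 7000 cells/well were seeded on poly-D-lysine-coated wells. After 24 h the medium was renewed and compounds were added at 5–50 µM from 1 mM stocks in 10% DMSO/0.3% Tween/PBS. After 24 h, XTT was added for 2 h at 37 °C, with absorbance read at 475 nm (reference 660 nm).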

Candida albicans [15] = experiment: Antifungal activity against Candida albicans SN152 assessed as reduction in fungal cell growth incubated for 48 hrs by MTT based broth double dilution method; assay type: functional; conditions: SN152, 48 h; how it was run: as §1
Nakaseomyces glabratus [16] = experiment: Antifungal activity against Candida glabrata 192 assessed as reduction in fungal cell growth incubated for 24 hrs by MTT based broth double dilution method; assay type: functional; conditions: Nakaseomyces glabratus, 192, 24 h; how it was run: as §1
[17] = Cytotoxicity against human HepG2 cells assessed as reduction in cell viability at 5 to 50 uM incubated for 24 hrs by XTT assay relative to control; assay type: cell-based; conditions: read-out: INH
How it was run: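 HepG2 cells were maintained in RPMI with 15% FBS, 1% NEAA, 1% pyruvate and pen-strep-nystatin at 37 °C and 5% CO2. 4000 cells/well were plated on poly-D-lysine coating and given fresh medium after 24 h. Compounds were dosed at 5–50 µM from 1 mM stocks in 10% DMSO/0.3% Tween/PBS and incubated 24 h. Viability was read by XTT (2 h, 37 °C) at 475 nm against 660 nm.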

HepG2 = experiment: Cytotoxicity against human HepG2 cells assessed as reduction in cell viability at 5 to 50 uM incubated for 24 hrs by XTT assay; assay type: cell-based; conditions: hepg2, 24 h; how it was run: as §2

Compound	MIC (Candida dubliniensis)	MIC (Candida parapsilosis [2])	MIC (Candida parapsilosis [3])	MIC (Nakaseomyces glabratus [4])	MIC (Nakaseomyces glabratus [5])	Activity (HEK-293T)	MIC (Candida albicans [7])	MIC [8]	IC50 (Cytochrome P450 3A4)	MIC (Candida albicans [9])	MIC (Nakaseomyces glabratus [10])	MIC (Candida albicans [11])	MIC (Nakaseomyces glabratus [12])	MIC (Candida albicans [13])	cytotoxicity at 24 h, up to 50 µM [14]	MIC (Candida albicans [15])	MIC (Nakaseomyces glabratus [16])	cytotoxicity at 24 h, up to 50 µM [17]	Activity (HepG2)	other results
CCN(CC)c1ccc2cc(C(=O)NCC(O)(Cn3cncn3)c3ccc(Cl)cc3Cl)c(=O)oc2c1 (racemic)	0.5 µg/mL (≈ 0.943 µM)	0.5 µg/mL (≈ 0.943 µM)	0.06 µg/mL (≈ 0.113 µM)	4 µg/mL (≈ 7.54 µM)	16 µg/mL (≈ 30.2 µM)	Non-Toxic	0.03 µg/mL (≈ 0.0566 µM)	0.25 µg/mL (≈ 0.471 µM)	0.351 µM	0.03 µg/mL (≈ 0.0566 µM)	> 64 µg/mL	0.06 µg/mL (≈ 0.113 µM)	> 64 µg/mL	0.03 µg/mL (≈ 0.0566 µM)	< 40%	0.06 µg/mL (≈ 0.113 µM)	4 µg/mL (≈ 7.54 µM)	< 40%	Non-Toxic	inhibition zone (IZ) (Candida albicans [1]): inactive; inhibition zone (IZ) (Candida albicans [6]): Active
CCC(CC)Oc1ccc2cc(C(=O)NCC(O)(Cn3cncn3)c3ccc(Cl)cc3Cl)c(=O)oc2c1 (racemic)	0.5 µg/mL (≈ 0.917 µM)	0.5 µg/mL (≈ 0.917 µM)	0.25 µg/mL (≈ 0.458 µM)	> 64 µg/mL	> 64 µg/mL	Non-Toxic	0.06 µg/mL (≈ 0.11 µM)	0.5 µg/mL (≈ 0.917 µM)	≥ 2.5 µM	0.06 µg/mL (≈ 0.11 µM)	> 64 µg/mL	0.06 µg/mL (≈ 0.11 µM)	> 64 µg/mL	0.03 µg/mL (≈ 0.055 µM)	< 40%	0.06 µg/mL (≈ 0.11 µM)	2 µg/mL (≈ 3.67 µM)	< 40%	Non-Toxic	–
CCN(CC)c1ccc2cc(C(=O)NCC(O)(Cn3ccnc3)c3ccc(Cl)cc3Cl)c(=O)oc2c1 (racemic)	0.25 µg/mL (≈ 0.472 µM)	0.06 µg/mL (≈ 0.113 µM)	0.015 µg/mL (≈ 0.0283 µM)	4 µg/mL (≈ 7.56 µM)	2 µg/mL (≈ 3.78 µM)	Toxic	0.015 µg/mL (≈ 0.0283 µM)	0.125 µg/mL (≈ 0.236 µM)	0.127 µM	0.03 µg/mL (≈ 0.0567 µM)	> 64 µg/mL	0.03 µg/mL (≈ 0.0567 µM)	1 µg/mL (≈ 1.89 µM)	0.03 µg/mL (≈ 0.0567 µM)	< 40%	0.06 µg/mL (≈ 0.113 µM)	0.25 µg/mL (≈ 0.472 µM)	< 40%	Toxic	–
CCC(CC)Oc1ccc2cc(C(=O)NCC(O)(Cn3cncn3)c3ccc(F)cc3F)c(=O)oc2c1 (racemic)	2 µg/mL (≈ 3.9 µM)	2 µg/mL (≈ 3.9 µM)	0.5 µg/mL (≈ 0.976 µM)	> 64 µg/mL	32 µg/mL (≈ 62.4 µM)	–	0.125 µg/mL (≈ 0.244 µM)	2 µg/mL (≈ 3.9 µM)	≥ 2.5 µM	0.25 µg/mL (≈ 0.488 µM)	> 64 µg/mL	0.5 µg/mL (≈ 0.976 µM)	8 µg/mL (≈ 15.6 µM)	0.125 µg/mL (≈ 0.244 µM)	–	0.5 µg/mL (≈ 0.976 µM)	4 µg/mL (≈ 7.8 µM)	–	–	–
